{
  "source": "paper PMC6287896",
  "about": "(Anti-Cancer Drugs, 2018)",
  "key": {"Plasma stability": {"experiment": "Plasma stability", "assay_type": "in vitro ADME", "conditions": "over 2 h", "in_short": "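Human plasma was spiked with test compound and incubated separately at 25 and 37°C. Drug levels were measured over 120 min.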"}, "[1]": {"experiment": "Acute toxicity, oral up and down procedure", "assay_type": "in vivo, mouse", "conditions": "2000 mg/kg, monitored 48 h, repeated twice on other animals"}, "[2]": {"experiment": "Plasma pharmacokinetics and bioavailability after intravenous and oral dosing", "assay_type": "in vivo", "conditions": "mouse, other: oral gavage and intravenous bolus", "in_short": "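Mice were dosed by intravenous bolus or oral gavage, with plasma sampled over 24 h and one sacrifice per time point. Plasma was protein-precipitated with acetonitrile/methanol, evaporated and reconstituted in 0.1% acetic acid. Quantitation was by C18 UHPLC–tandem MS with heated ESI and positive-mode SRM (240.100→110.054), against spiked mouse plasma calibrants. Half-life was taken from concentration–time profiles.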"}, "DU-145 cells": {"system": "DU-145 cells", "experiment": "WST-1 assay for cell viability and cytotoxicity", "assay_type": "cell-based, human", "conditions": "23.4 mmol/l, 4 day incubation, read up to 8 h, P≤0.01"}, "Tissue levels": {"experiment": "Tissue levels", "assay_type": "in vivo", "conditions": "mouse heart, liver, kidney, brain; up to 24 h; i.v. and oral", "in_short": "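After intravenous or oral dosing, liver, kidney, heart and brain were collected at sacrifice. Tissue was homogenised in ice-cold 0.1% acetic acid (10 ml/g) and centrifuged. Acetonitrile/methanol was added to the supernatant, followed by vortexing, centrifugation, evaporation and reconstitution in 0.1% acetic acid. Samples were quantified by LC–MS/MS (SRM 240.100→110.054) against spiked blank-tissue calibrants.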"}, "[3]": {"experiment": "Dose-response: serum markers of organ function", "assay_type": "in vivo, mouse", "in_short": "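Mice were dosed intravenously with vehicle or 50, 100 or 200 mg/kg test compound (six per group). They were euthanised by CO2 with cervical dislocation at 6 or 18 h, and blood and tissue were collected. Serum AST, GGT, CRP and troponin I were measured by colorimetric assays to assess liver, kidney and heart function. Tissues were examined for gross pathology.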"}, "PC-3 cells": {"system": "PC-3 cells", "experiment": "WST-1 assay for cell viability and cytotoxicity", "assay_type": "cell-based, human", "conditions": "23.4 mmol/l, 4 day incubation, read up to 8 h, P≤0.01"}, "[4]": {"system": "DU-145 prostate carcinoma cells", "experiment": "DU-145 xenografts in athymic nude mice", "assay_type": "in vivo, mouse", "conditions": "30 days"}, "[5]": {"conditions": "intravenous 50, 100 or 200 mg/kg, 6 or 18 h"}},
  "data": [
    {"smiles": "C[C@@H]1C[C@@H](n2cnc(C(N)=O)c2N)[C@H](O)[C@H]1O", "note": "[ICA-1s, 5-amino-1-((1R,2S,3S,4R)-2,3-dihydroxy-4-methylcyclopentyl)-1H-imidazole-4-carboxamide]", "values": [
      {"measurement": "stability in human plasma", "setting": "Plasma stability; 25°C (ambient)", "value": "stable"},
      {"measurement": "stability in human plasma", "setting": "Plasma stability; 37°C", "value": "stable"},
      {"measurement": "acute toxicity outcome at highest dose of the UDP", "setting": "[1]", "value": "survived with no observable adverse reaction"},
      {"measurement": "half-life", "setting": "[2]", "value": 5.7, "unit": "h"},
      {"measurement": "in-vitro cytotoxicity (WST-1, absorbance at 450 nm)", "setting": "DU-145 cells", "value": "significant cytotoxicity"},
      {"measurement": "accumulation in major organs (tissue levels)", "setting": "Tissue levels", "value": "did not appear to indicate accumulation"},
      {"measurement": "serum CRP versus control", "setting": "[3]; intravenous 200 mg/kg, 6 h after treatment, P=0.033", "value": "significant rise"},
      {"measurement": "serum AST versus control", "setting": "[3]; [5]", "value": "no significant difference"},
      {"measurement": "serum GGT versus control", "setting": "[3]; [5]", "value": "no significant difference"},
      {"measurement": "serum troponin I versus control", "setting": "[3]; [5]", "value": "no significant difference"},
      {"measurement": "serum CRP versus control, all other readings", "setting": "[3]; intravenous 50, 100 or 200 mg/kg, 6 or 18 h, other than 200 mg/kg at 6 h", "value": "no significant difference"},
      {"measurement": "in-vitro cytotoxicity (WST-1, absorbance at 450 nm)", "setting": "PC-3 cells", "value": "significant cytotoxicity"},
      {"measurement": "average tumor size of treated xenografts", "setting": "[4]; 100 mg/kg subcutaneous daily, untreated 156.4 mm^2", "value": 76.8, "unit": "mm^2"},
      {"measurement": "tumor growth rate relative to untreated tumors", "setting": "[4]; DU-145 xenografts, treated vs untreated", "value": "almost half the rate"}
    ]}
  ]
}
